Reference: ChEMBL document CHEMBL5661964, “Selective in vivo and in vitro effects of a small molecule inhibitor of cyclin-dependent kinase 4” (J Natl Cancer Inst, 2001)

Assays:
[1] = target: Cyclin-dependent kinase 5/CDK5 activator 1 (Homo sapiens, UniProt Q00535); assay: Inhibition of GST-tagged human CDK5/p35 expressed in baculovirus infected Sf9 cells using retinoblastoma protein in presence of ATP
Outline: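 Cdk holoenzymes (Cdk with GST-cyclin or activator), expressed in Sf9 insect cells and purified on glutathione-Sepharose, were combined 1:1. Radiometric reactions used [33P]ATP with GST-pRb(152), the C-terminal 152-residue pRb fragment, as substrate. Label was quantified by phosphorimager. Ten inhibitor concentrations from 0 to 100 μM were run in duplicate across three independent experiments. IC50 came from plotting percent incorporation relative to the no-inhibitor reaction against concentration.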

HCT-116 [2] = assay: Induction of cell cycle arrest in human HCT-116 cells assessed as number of cells at G2/M phase at 5 uM after 24 hrs in presence of 10% serum by flow cytometry analysis (reference value: 13.1%); format: functional
Outline: (§1)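 HCT116 cells in McCoy's 5A were serum-starved 72 h in 0.1% serum, then released for 24 h into 10% serum with or without compound. They were fixed in 70% ethanol, RNase-treated (3 mg/mL, 30 min, 37 °C) and stained with 50 μg/mL propidium iodide. Flow cytometry on FL-2 area with doublet gating gave the percentages in sub-G1, G0/G1, S and G2/M.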

HCT-116 [3] = assay: Induction of cell cycle arrest in human HCT-116 cells assessed as number of cells at SubG1 phase at 5 uM after 24 hrs in presence of 10% serum by flow cytometry analysis (reference value: 1.1%); format: functional; outline: as §1
HCT-116 [4] = assay: Induction of cell cycle arrest in human HCT-116 cells assessed as number of cells at G0/G1 phase at 10 uM after 24 hrs in presence of 10% serum by flow cytometry analysis (reference value: 49.5%); format: functional; outline: as §1
HCT-116 [5] = assay: Induction of cell cycle arrest in human HCT-116 cells assessed as number of cells at S phase at 10 uM after 24 hrs in presence of 10% serum by flow cytometry analysis (reference value: 36.3%); format: functional; outline: as §1
MRC5 [6] = assay: Induction of cell cycle arrest in human MRC5 cells assessed as number of cells at S phase at 5 uM after 24 hrs in presence of 10% serum by flow cytometry analysis (reference value: 16.1%); format: functional
MRC5 [7] = assay: Induction of cell cycle arrest in human MRC5 cells assessed as number of cells at G2/M phase at 5 uM after 24 hrs in presence of 10% serum by flow cytometry analysis (reference value: 14.9%); format: functional
MRC5 [8] = assay: Induction of cell cycle arrest in human MRC5 cells assessed as number of cells at SubG1 phase at 5 uM after 24 hrs in presence of 10% serum by flow cytometry analysis (reference value: 4.9%); format: functional
MRC5 [9] = assay: Induction of cell cycle arrest in human MRC5 cells assessed as number of cells at SubG1 phase at 10 uM after 24 hrs in presence of 10% serum by flow cytometry analysis (reference value: 4.9%); format: functional
U2OS [10] = assay: Induction of cell cycle arrest in human U2OS cells assessed as percentage of cells at G0/G1 phase, cells were released from mimosine block prior to compound addition at 5 uM after 38 hrs by flow cytometry analysis (reference value: 39.6%); format: functional
U2OS [11] = assay: Induction of cell cycle arrest in human U2OS cells assessed as percentage of cells at G0/G1 phase, cells were released from mimosine block prior to compound addition at 10 uM after 38 hrs by flow cytometry analysis (reference value: 39.6%); format: functional
U2OS [12] = assay: Induction of cell cycle arrest in human U2OS cells assessed as percentage of cells at S phase, cells were released from mimosine block prior to compound addition at 5 uM after 16 hrs by flow cytometry analysis (reference value: 33%); format: functional
U2OS [13] = assay: Induction of cell cycle arrest in human U2OS cells assessed as percentage of cells at S phase, cells were released from mimosine block prior to compound addition at 10 uM after 16 hrs by flow cytometry analysis (reference value: 33%); format: functional
U2OS [14] = assay: Induction of cell cycle arrest in human U2OS cells assessed as percentage of cells at G2/M phase, cells were released from mimosine block prior to compound addition at 5 uM after 16 hrs by flow cytometry analysis (reference value: 47.6%); format: functional
U2OS [15] = assay: Induction of cell cycle arrest in human U2OS cells assessed as percentage of cells at SubG1 phase, cells were released from mimosine block prior to compound addition at 5 uM after 38 hrs by flow cytometry analysis (reference value: 5%); format: functional
U2OS [16] = assay: Induction of apoptosis in human U2OS cells assessed as number of apoptotic cells at 5 uM after 48 hrs by TUNEL staining based fluorescence analysis (reference value: 0.61%); format: functional
NIH3T3 [17] = assay: Induction of cell cycle arrest in mouse NIH3T3 cells expressing pRb assessed as percentage of cells at G0/G1 phase at 5 uM after 24 hrs by flow cytometry analysis (reference value: 44.7%); format: functional
NIH3T3 [18] = assay: Induction of cell cycle arrest in mouse NIH3T3 cells expressing pRb-negative assessed as percentage of cells at G0/G1 phase at 5 uM after 24 hrs by flow cytometry analysis (reference value: 43.5%); format: functional
NIH3T3 [19] = assay: Induction of cell cycle arrest in mouse NIH3T3 cells expressing pRb-negative assessed as percentage of cells at S phase at 5 uM after 24 hrs by flow cytometry analysis (reference value: 20%); format: functional
Outline: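 Congenic NIH3T3 line with homozygous Rb deletion, grown at 37 °C in 5% CO2 in high-glucose DMEM with 10% FCS. Asynchronous cells were seeded at 7.5 × 10^4 cells/mL, grown 24 h, then treated 24 h (compound added from 100× stocks in 10% DMSO). Cells were ethanol-fixed, treated with RNase and stained with propidium iodide; FL-2 area was measured with single-event gating. Run at least twice.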

NIH3T3 [20] = assay: Induction of cell cycle arrest in mouse NIH3T3 cells expressing pRb-negative assessed as percentage of cells at G0/G1 phase at 10 uM after 24 hrs by flow cytometry analysis (reference value: 43.5%); format: functional
NIH3T3 [21] = assay: Induction of cell cycle arrest in mouse NIH3T3 cells expressing pRb-negative assessed as percentage of cells at S phase at 10 uM after 24 hrs by flow cytometry analysis (reference value: 20%); format: functional
U2OS [22] = assay: Induction of cell cycle arrest in human U2OS cells expressing pRb negative assessed as percentage of cells at G0/G1 phase at 5 uM after 24 hrs by flow cytometry analysis (reference value: 42.5%); format: functional
U2OS [23] = assay: Induction of cell cycle arrest in human U2OS cells expressing pRb negative assessed as percentage of cells at S phase at 10 uM after 24 hrs by flow cytometry analysis (reference value: 30.3%); format: functional
[24] = target: Hepatocyte growth factor receptor (Homo sapiens, UniProt P08581); assay: Inhibition of GST-tagged human c-met expressed in baculovirus infected Sf9 cells using tyrosine-containing peptide substrate in presence of ATP
Chain of Hepatocyte growth factor receptor (P08581 whole entry): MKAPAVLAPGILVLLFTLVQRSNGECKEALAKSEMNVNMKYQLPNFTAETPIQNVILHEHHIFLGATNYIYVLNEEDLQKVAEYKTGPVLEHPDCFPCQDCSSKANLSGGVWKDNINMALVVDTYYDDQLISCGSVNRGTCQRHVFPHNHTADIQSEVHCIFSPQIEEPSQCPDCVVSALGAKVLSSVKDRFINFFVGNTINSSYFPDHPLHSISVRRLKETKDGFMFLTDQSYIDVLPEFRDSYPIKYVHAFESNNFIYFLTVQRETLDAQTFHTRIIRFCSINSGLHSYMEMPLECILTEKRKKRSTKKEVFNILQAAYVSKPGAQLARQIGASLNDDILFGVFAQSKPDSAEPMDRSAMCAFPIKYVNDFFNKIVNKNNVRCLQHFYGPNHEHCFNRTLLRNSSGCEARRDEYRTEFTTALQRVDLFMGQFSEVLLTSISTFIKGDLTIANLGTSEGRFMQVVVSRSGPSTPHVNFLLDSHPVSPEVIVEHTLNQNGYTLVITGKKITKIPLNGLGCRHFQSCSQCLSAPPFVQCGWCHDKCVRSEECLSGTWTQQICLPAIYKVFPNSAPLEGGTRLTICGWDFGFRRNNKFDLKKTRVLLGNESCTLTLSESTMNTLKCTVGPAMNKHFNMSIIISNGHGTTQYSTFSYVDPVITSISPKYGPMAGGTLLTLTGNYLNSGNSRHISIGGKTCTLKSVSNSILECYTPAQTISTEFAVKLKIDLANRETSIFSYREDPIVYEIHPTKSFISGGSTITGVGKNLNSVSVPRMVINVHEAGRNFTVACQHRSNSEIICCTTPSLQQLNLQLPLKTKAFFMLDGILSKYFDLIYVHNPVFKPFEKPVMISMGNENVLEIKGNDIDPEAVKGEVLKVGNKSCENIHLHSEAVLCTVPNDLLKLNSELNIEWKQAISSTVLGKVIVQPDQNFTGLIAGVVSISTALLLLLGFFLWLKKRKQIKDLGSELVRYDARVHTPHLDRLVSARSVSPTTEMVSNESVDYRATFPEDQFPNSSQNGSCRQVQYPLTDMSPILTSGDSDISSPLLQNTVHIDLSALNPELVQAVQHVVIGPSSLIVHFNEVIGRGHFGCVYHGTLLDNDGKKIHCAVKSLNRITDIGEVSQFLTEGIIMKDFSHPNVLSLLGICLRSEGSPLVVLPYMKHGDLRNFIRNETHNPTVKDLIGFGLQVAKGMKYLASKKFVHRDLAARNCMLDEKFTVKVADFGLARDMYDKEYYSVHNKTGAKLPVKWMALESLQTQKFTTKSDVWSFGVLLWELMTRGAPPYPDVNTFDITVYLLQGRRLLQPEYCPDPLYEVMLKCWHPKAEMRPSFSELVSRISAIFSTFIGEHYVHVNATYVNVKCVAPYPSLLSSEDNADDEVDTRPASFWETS

Chain of Cyclin-dependent kinase 5/CDK5 activator 1 (Q00535 whole entry, the tested form may be a part): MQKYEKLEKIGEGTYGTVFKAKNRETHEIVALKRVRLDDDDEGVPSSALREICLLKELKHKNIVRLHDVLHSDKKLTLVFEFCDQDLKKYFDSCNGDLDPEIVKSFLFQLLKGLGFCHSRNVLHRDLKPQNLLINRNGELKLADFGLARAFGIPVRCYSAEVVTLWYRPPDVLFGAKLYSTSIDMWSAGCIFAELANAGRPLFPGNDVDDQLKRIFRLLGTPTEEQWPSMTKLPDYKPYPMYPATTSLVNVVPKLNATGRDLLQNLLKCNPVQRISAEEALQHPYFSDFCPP
Chain of Cyclin-dependent kinase 5/CDK5 activator 1 (Q15078 whole entry, further chain, the tested form may be a part): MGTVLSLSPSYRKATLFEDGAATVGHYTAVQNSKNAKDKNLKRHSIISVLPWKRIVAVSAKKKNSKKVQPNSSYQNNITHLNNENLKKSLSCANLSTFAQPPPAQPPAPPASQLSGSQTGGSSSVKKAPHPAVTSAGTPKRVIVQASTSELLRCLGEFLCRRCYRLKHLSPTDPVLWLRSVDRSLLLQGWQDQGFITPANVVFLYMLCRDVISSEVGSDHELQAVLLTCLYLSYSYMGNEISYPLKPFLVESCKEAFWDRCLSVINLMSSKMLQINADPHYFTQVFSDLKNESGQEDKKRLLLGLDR

- IC50 [1]: 25 µM
- IC50 [24]: > 10 µM
SMILES: CCNc1cc(N[C@H]2CC[C@H](O)CC2)nc(Nc2ccc3c(ccn3Cc3ccccc3)c2)n1
- Activity (HCT-116 [2]): 14.6%
- Activity (HCT-116 [3]): 2.2%
- Activity (HCT-116 [4]): 60.3%
- Activity (HCT-116 [5]): 22.6%
- Activity (MRC5 [6]): 7.1%
- Activity (MRC5 [7]): 4.4%
- Activity (MRC5 [8]): 7.4%
- Activity (MRC5 [9]): 8.3%
- Activity (U2OS [10]): 34.8%
- Activity (U2OS [11]): 14.3%
- Activity (U2OS [12]): 33%
- Activity (U2OS [13]): 29.5%
- Activity (U2OS [14]): 47.6%
- Activity (U2OS [15]): 13.2%
- Activity (U2OS [16]): 1%
- Activity (NIH3T3 [17]): 92.3%
- Activity (NIH3T3 [18]): 49.8%
- Activity (NIH3T3 [19]): 9.1%
- Activity (NIH3T3 [20]): 48.7%
- Activity (NIH3T3 [21]): 11.6%
- Activity (U2OS [22]): 44.8%
- Activity (U2OS [23]): 25.1%
